Experimental data gathered from unrelated publications.
Lines come from different studies, so protocols differ.
Target: Cytoplasmic tyrosine-protein kinase BMX (BMX, Homo sapiens, UniProt P51813)
Sequence (P51813 1-675, as in one of the studies): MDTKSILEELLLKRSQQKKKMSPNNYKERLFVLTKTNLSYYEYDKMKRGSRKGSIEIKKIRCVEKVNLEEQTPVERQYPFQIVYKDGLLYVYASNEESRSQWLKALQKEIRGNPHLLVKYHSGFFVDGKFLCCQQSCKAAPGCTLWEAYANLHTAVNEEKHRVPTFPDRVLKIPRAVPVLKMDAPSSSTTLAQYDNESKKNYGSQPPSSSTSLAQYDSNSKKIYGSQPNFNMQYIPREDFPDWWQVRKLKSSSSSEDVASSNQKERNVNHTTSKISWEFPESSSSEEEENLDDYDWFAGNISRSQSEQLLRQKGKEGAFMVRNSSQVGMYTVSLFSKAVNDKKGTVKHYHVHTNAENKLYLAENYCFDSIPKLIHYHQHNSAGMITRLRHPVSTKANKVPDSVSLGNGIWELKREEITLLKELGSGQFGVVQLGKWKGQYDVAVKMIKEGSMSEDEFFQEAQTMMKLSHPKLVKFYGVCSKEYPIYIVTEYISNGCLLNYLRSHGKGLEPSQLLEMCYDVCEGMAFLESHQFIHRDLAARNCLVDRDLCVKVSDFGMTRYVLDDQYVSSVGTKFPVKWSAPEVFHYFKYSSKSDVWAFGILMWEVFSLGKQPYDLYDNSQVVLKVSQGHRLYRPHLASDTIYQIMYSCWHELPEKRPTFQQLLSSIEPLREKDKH

SMILES | assay | setting | measurement | result
Cc1nn(C)cc1-c1nc2c(N3CCN(Cc4ccc(Cl)cc4)CC3)c(Cl)cnc2[nH]1 | binding, competition with immobilised ligand | 1 µM | remaining binding | 100%
Cn1cc(-c2cccc(N3CCc4c(sc5c4CC(C)(C)C5)C3=O)c2CO)cc(Nc2ccncn2)c1=O | enzyme activity, inhibitor | 1 µM | inhibition | 49%
O=c1[nH]c2ccccc2n1C1CCN(Cc2ccc(-c3[nH]c4cc5ncnc5cc4nc3-c3ccccc3)cc2)CC1 | cell-free assay | 0.5 µM | remaining signal | 108%
C#Cc1n[nH]c2c(-c3cn([C@@H](C)c4ccccn4)c(=O)[nH]c3=O)cc(F)cc12 | enzyme activity, inhibitor | 0.1 µM | inhibition | -1.6%
Cn1cncc1[C@@](O)(COc1ccc(C#N)cc1-c1ccc(OC(F)(F)F)cc1)c1ccc(C#N)cc1 | cell-free assay, competition with immobilised ligand | 1 µM | remaining binding | 64%
Cn1cc(-c2cc(F)cc(N3CCn4c(cc5c4CCCC5)C3=O)c2CO)cc(Nc2ccc(N3CCN(C4COC4)CC3)cn2)c1=O | enzyme activity, inhibitor | 0.1 µM | inhibition | 37%
N#CC1(c2ccccn2)CCN(Cc2cc(C(=O)O)c(=O)n3ccccc23)CC1 | cell-free assay, competition with immobilised ligand | 1 µM | remaining binding | 88%
Nc1ncc(-c2nc(N3CCOCC3)nc(N3CCOCC3)n2)c(C(F)F)n1 | binding, competition with immobilised ligand | 10 µM | remaining binding | 86%
COc1ncccc1-c1cnn2ccc(N3CCN(C(=O)OC(C)C)CC3)nc12 | binding, competition with immobilised ligand | 1 µM | remaining binding | 91%
CCn1cnc2c(Nc3cccc(Cl)c3)nc(N[C@H]3CCCC[C@H]3N)nc21 | enzyme activity, inhibitor | 0.5 µM | remaining activity | 90.7%
C#Cc1n[nH]c2c(-c3cn([C@@H](C)c4ccccc4)c(=O)[nH]c3=O)cc(F)cc12 | enzyme activity, inhibitor | 0.1 µM | inhibition | -7.4%
